Measurements taken from the EternaBench riboswitch data.

System: MS2 coat protein
Test: apparent Kd, MS2 coat protein; higher = weaker binding; RNA-MaP array; FMN 200 µM where present
Procedure, shortened: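 Apparent Kd: the median of filtered binding-curve fits from single clusters. Designs were transcribed on Illumina sequencing-chip clusters by stalled E. coli RNA polymerase and titrated with SNAP-549-labelled MS2 coat protein from 0.7 or 1.5 nM, doubling to 3 µM, in 100 mM Tris-HCl pH 7.5, 80 mM KCl, 4 mM MgCl2, BSA, DTT, yeast tRNA and Tween-20. Each series ran without and then with constant ligand, and green signal was normalised to red-channel RNA signal and control-cluster median Fmax.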

[1] = designed as: OFF switch for flavin mononucleotide, no ligand
[2] = ligand present: flavin mononucleotide, designed as: OFF switch for flavin mononucleotide
[3] = designed as: ON switch for flavin mononucleotide, no ligand
[4] = ligand present: flavin mononucleotide, designed as: ON switch for flavin mononucleotide

Sequence | apparent Kd [1] [nM] | apparent Kd [2] [nM] | apparent Kd [3] [nM] | apparent Kd [4] [nM]
GGUACUCAAAGAGUACCAAUAUGAACAUGAGGAUCACCCAUGUAGGAUAUGCUACUCAAAGAGUAGCAGAAGGACAUGUGUCUA | 16.7 | 75.5 |  | 
GGUACUCAAAGAGUACUGAGUCGAACAUGAGGAUCACCCAUGUAGGAUAUGCGAGUUUUGAAUUUGCAGAAGGACAUUUGCAGC | 9.34 | 10.8 |  | 
GGUACUCAAAGAGUACUUGGUCGAACAUGAGGAUCACCCAUGUAGGAUAUACAAAGCAAGAAGUAGUAGAAGGACAUGUGCAGC | 12.9 | 16.2 |  | 
GGUAGGAUCGCAGGAUAUGCUAUCCUUUGGGUAGCAGAAGGGUGAUAACAUGAGGAUCACCCAUGUCCUACCGGGCGUGAGCCC |  |  | 57.8 | 1590
GGUCCAACAUGAGGAUAUAGCACCUUAUUGGUGCUAGAAGGCGUGUCGGUAGACAUGAGGAUCACCCAUGUAUUACAUUGGACC |  |  | 93.2 | 22.4
GGUCCACAUGAGGAUCACCCAUGUUAGGAUAUCUCGCCCGAGCCCAUAUGGGCCAGGCAGAGAAGGAAUGUGAA | 23.7 | 23.5 |  | 
GGUCCUCUGGUGAGGAUAUCUACCCAGGCAGCUGGAGAGAAGGCACAUGAGGAUCACCCAUGUAGCAGAAAACC | 9.98 | 17 |  | 
GGUCGACAUGAGGAUCACCCAUGUCAGGAUAUCGUCACUGGAGCUGCGGCUCCAGUGACGAGAAGGGAUAUGAU | 41.3 | 37.4 |  | 
GGUCGCAAGUAAGGAUAUGCCUAGGAAACCUAGGCAGAAGGUACAUGAGGAUCACCCAUGUUAACGCAAAGCGAAUAAGCGACC | 15.8 | 21.5 |  | 
GGUCGUCAAAUUAACAUGAGGAUCACCCAUGUGAAAACACAUGAGGAUAUGCAUCCUAAUUGGAUGCAGAAGGCAUGGACGACC |  |  | 16.5 | 6.21
GGUGCAUAUGAGAAGGCGGUCAUGAAACAUGAUCGAGGAUAUCAUGUAAACAUGAGGAUCACCCAUGUAUGGGAAUAAUGCACC |  |  | 238 | 16
GGUGCGUUUGUGAGGAUAUGCUGGUCCUUGGUUCGGCAGAAGGCACAUGAGGAUCACCCAUGUGGUGUCGCUCC | 41.7 | 139 |  | 
GGUGGACAUGAGGAUCACCCAUGUGAGGAUAUCGGCUAUCUACUCGCUGACGGCUGCUCGAGAAGGCACAUUGU | 70.7 | 107 |  | 
GGUGGACAUGAGGAUCACCCAUGUGAGGAUAUCGGCUGGCUAGCGGCUGACGGCUGCUCGAGAAGGCGCAUUGU | 65.8 | 84.9 |  | 
GGUGGUGUCCGAGGAUAUCGUUAGGCGUUGUUGCGAGAAGGCGGACAUGAGGAUCACCCAUGUUUGAUGAAAGAGGAGGUUGUG | 98.5 | 123 |  | 
GGUGUACAUGAGGAUCACCCAUGUCGUACGACAUGAGGAUAUGUACAGACUUCGGUCUGUACAGAAGGCAUGUGUC |  |  | 249 | 26.4
GGUUAUUGCAAGGAUAUGCUUUUUUUUUAUAUUGCAGAAGGUGCAACAUGAGGAUCACCCAUGUUGGAGGGAUU | 30.9 | 59.5 |  | 
GGUUCCAACACAGGAUAUGCUAUCCUUUGGGUAGCAGAAGGGUGAAAACAUGAGGAUCACCCAUGUGGAACCGGGCGUGAGCCC |  |  | 412 | 46.5
GGUUCUAGAGGAUAUACAAACUGAUCCUCAGAGCGCCGGCCACAUGAGGAUCACCCAUGUAGAAGGUUGGAAUC | 20.3 | 11.6 |  | 
GGUUGGCGAGGAUAUACAUGAGGAUCACCCAUGUGAGAGAAAAAAGUGAGAACGAAAAGUAGAAGGCGCUGACG | 43.5 | 176 |  | 
GGUUGGCGAGGAUAUACAUGAGGAUCACCCAUGUGGUCCUGUGGCAAAAAAAACCUUUGUAGAAGGCGCGGGUC | 354 | 285 |  | 
GGUUGGCGAGGAUAUACAUGAGGAUCACCCAUGUGGUCCUGUGGCUGGUCAAAACUUUGUAGAAGGCGCGGGUC | 83.1 | 101 |  | 
GUAAAGUGAGGAUAUGCUGGAGGUGUAUUCUACGUGUCGAAACAUGAGGAUCACCCAUGUAGAAGGCACGGGCG | 10.2 | 13.1 |  | 
GUAAAGUGAGGAUAUGGUAAAUUAAUUAUUAAUUAAUUAAUCCAGAAGGCACAUGAGGAUCACCCAUGUAUAUG | 38.2 | 61.3 |  | 
GUAAAGUGAGGAUAUGGUGAGUAGUGCCUGAGCGCUGCUCACCAGAAGGCACAUGAGGAUCACCCAUGUAUAGC | 14.7 | 27.1 |  | 
GUAAAUCAUGUAGGAUAUGCAUGGCGAAGCUACGCAGAAGGACAUGAGGAUCACCCAUGUUAAAGCUACCGAGUUCGGUGGCAA | 133 | 162 |  | 
GUAAAUGGUAUGGCUUCGACCACACAGGAUAUGAAAAUGUACAUGAGGAUCACCCAUGUUCUGAAUCAGAAGGGUGAUGGACGG |  |  | 20.7 | 6.74
GUAACAUGAGGAUCACCCAUGUAUAGAACACUCAAUAGAUCUGAGGAUAUACUAGAAUUUACGUAGUAGAAGGCAGUGGGUACA |  |  | 64.1 | 33.6

Sequence | apparent Kd [1] [nM] | apparent Kd [2] [nM] | apparent Kd [3] [nM] | apparent Kd [4] [nM]
GUAAUAAAGAUCCAAUUAUACUACAUGAGGAUCACCCAUGUGCAGGAUAUCGAGAGUUUAUAAUUCGAGAAGGGCAAAUUCAUU | 73 | 159 |  | 
GUACCUUAUGAGAAGGCGAUCAUGAAACAUGAUCGAGGAUAUCAUGUAAACAUGAGGAUCACCCAUGUAUGGGUAUUAUGGUAG |  |  | 40.8 | 11.3
GUACGUGGACAGAAGGCGACAUGAGGAUCACCCAUGUUGGCUCGGGUAUGACCAAUCCGCAUGAUCGAGGAUAUGUCUGCGGGC | 199 | 14.8 |  | 
GUAGAACAUGAGGAUCACCCAUGUGAGGGCGCAUGAGGAUAUGUCCGUACCUAGCAUACGAUAGAAGGCAUGGUGC |  |  | 38.7 | 27.4
GUAGAGUAGUGAGGAUAUACGAGAUCGAUAGAUCGGCGAUCCAAUAAUACAUGAGGAUCACCCAUGUAGAAGGCACUUCUCUAC | 7.79 | 116 |  | 
GUAGCACAUGAAAAUAUAACAUGAGGAUCACCCAUGUGUUAUGAGGAUAUGGAUGUGAAGUUAAUCCAGAAGGCAUUAUGCUAC |  |  | 21.5 | 11.7
GUAGCAUACCGAGGAUAUCUAUCCCGGAAACGGACAUGAGGAUCACCCAUGUGGCGAAAGCCUUGGGAGAAGGCGGAAUGCUAC |  |  | 46.7 | 17.2
GUAGCAUACCGAGGAUAUCUCAAUAAUAAACAAACAUGAGGAUCACCCAUGUGGCGAAAGCCAAGGGAGAAGGCGGAAUGCUAC |  |  | 43.1 | 17.6
GUAGCAUACCGAGGAUAUUCACAUAAUAAAUAAACAUGAGGAUCACCCAUGUGGCGAAAGCCUAGGGAGAAGGCGGAAUGCUAC |  |  | 76 | 18.7
GUAGCAUACCGAGGAUAUUCAUACAGGAAACAGACAUGAGGAUCACCCAUGUGGCGAAAGCCUUGGGAGAAGGCGGAAUGCUAC |  |  | 146 | 22.7
GUAGCAUACCGAGGAUAUUCAUACCGGAAACGGACAUGAGGAUCACCCAUGUGGCGAAAGCCUUAGGAGAAGGCGGAAUGCUAC |  |  | 16.4 | 12.3
GUAGCAUACCGAGGAUAUUCUAACCGGAAACGGACAUGAGGAUCACCCAUGUGGCGAAAGCCUAGGGAGAAGGCGGAAUGCUAC |  |  | 10.5 | 11.6
GUAGCAUACGGAGGAUAUUCAUACCGGAAACGGACAUGAGGAUCACCCAUGUGGCGAAAGCCUUGGAAGAAGGCCGUAUGCUAC |  |  | 3.96 | 3.55
GUAGCAUACUGAGGAUAUUCAUACCGGAAACGGACAUGAGGAUCACCCAUGUUAUAUAAAUAUUUGGAGAAGGCAGAAUGCUAC |  |  | 19.4 | 13.2
GUAGCAUCAAUUAUACAUGAGGAUCACCCAUGUUACAUGGGUAAGGAUAUUGAGGUUAUUAUUGGCAAGAAGGUACUAUGCUAC |  |  | 409 | 168
GUAGCAUUGAGAGGAUAUCCAUACCGGAAACGGACAUGAGGAUCACCCAUGUGGCGAAAGCCUUGGGAGAAGGCUCUAUGCUAC |  |  | 4.35 | 3.52
GUAGCUAACGGAGGAUAUUCAUACCGGAAACGGACAUGAGGAUCACCCAUGUGGCGAAAGCCAUGGGAGAAGGCCGUUAGCUAC |  |  | 918 | 147
GUAGCUACAUGAGGAUCACCCAUGUAGGAUAUCGCUAUUGUAAUCAUGAAACAUGAUUACAAUAGCGAGAAGGACGUUAGCUAC | 6.31 | 7.31 |  | 
GUAGCUAUCGGAGGAUAUGGGUUGCGGAAACGCACAUGAGGAUCACCCAUGUAAAUAAAUAAUUCCUAGAAGGCCGAUAGCUAC |  |  | 21 | 15
GUAGCUAUCGGAGGAUAUUCAUACCGGAAACGGACAUGAGGAUCACCCAUGUGGCGAAAGCCCUGGGAGAAGGCCGAUAGCUAC |  |  | 382 | 259
GUAGCUAUCGGAGGAUAUUCAUACCGGAAACGGACAUGAGGAUCACCCAUGUGGCGAAAGCCUUGGGAGAAGGUCGAUAGCUAC |  |  | 308 | 10.5
GUAGCUAUCGGAGGAUAUUCAUACCGGAAACGGACAUGAGGAUCACCCAUGUGGCGAAAGCCUUUGGAGAAGGCCGAUAGCUAC |  |  | 3.56 | 3.33
GUAGUGCUCAUAGGAUAUCGGGAACAACGUAGACAGGUUGUACAUGAGGAUCACCCAUGUAAAGUCGAGAAGGGUGAUCACGCC |  |  | 519 | 194
GUAGUUUAUGUAGGAUAUGCGAGGCGAGCCUAAGCAGAAGGACAUGAGGAUCACCCAUGUAUUGCGGUCUGCGUUCAGAUCGCU | 33.2 | 133 |  | 
GUAUAUAUGAGGUAGGAUAUCCAAAAUAAAACAUGAGGAUCACCCAUGUAAAUAAAUAAUAAAUGGGAGAAGGACCACAUAUAUAC |  |  | 30.8 | 13.8
GUAUAUAUGUGGUACAUGAGGAUCACCCAUGUGUCUUUACAUGAGGAUAUGGAUUCUAAUUGGAUCCAGAAGGCAUGUAUAUAC |  |  | 33 | 23.7
GUAUAUCACUAAGGAUAUCUGUAUUUUGUUGAAACAUGAGGAUCACCCAUGUUCAUGAAAUUAUAGGAGAAGGUAGAGAUAUAC |  |  | 4.96 | 4.57
